In ChEMBL document CHEMBL4725388, “Characterization of Aminobenzylphenols as Protein Disulfide Isomerase Inhibitors in Glioblastoma Cell Lines” (J Med Chem, 2020):

Columns and labels:
[1] = molecular target: Protein disulfide-isomerase (Homo sapiens, UniProt P07237); assay: Inhibition of recombinant human wild-type N-terminal His-tagged PDIA1 expressed in Escherichia coli strain BL21(DE3) using bovine insulin as substrate preincubated for 1 hr followed by substrate addition
Procedure, shortened: (§1)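 IC50 from dose-response curves; PDI reductase assay for enzyme, MTT in U-87 MG cells for cytotoxicity; mean ± SD of at least three independent experiments.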

U-87 MG = assay: Cytotoxicity against human U-87 MG cells assessed as growth inhibition measured after 72 hrs by MTT assay; format: functional, cell-based, U-87MG ATCC; procedure, shortened: as §1

Sequence of Protein disulfide-isomerase (P07237 whole entry): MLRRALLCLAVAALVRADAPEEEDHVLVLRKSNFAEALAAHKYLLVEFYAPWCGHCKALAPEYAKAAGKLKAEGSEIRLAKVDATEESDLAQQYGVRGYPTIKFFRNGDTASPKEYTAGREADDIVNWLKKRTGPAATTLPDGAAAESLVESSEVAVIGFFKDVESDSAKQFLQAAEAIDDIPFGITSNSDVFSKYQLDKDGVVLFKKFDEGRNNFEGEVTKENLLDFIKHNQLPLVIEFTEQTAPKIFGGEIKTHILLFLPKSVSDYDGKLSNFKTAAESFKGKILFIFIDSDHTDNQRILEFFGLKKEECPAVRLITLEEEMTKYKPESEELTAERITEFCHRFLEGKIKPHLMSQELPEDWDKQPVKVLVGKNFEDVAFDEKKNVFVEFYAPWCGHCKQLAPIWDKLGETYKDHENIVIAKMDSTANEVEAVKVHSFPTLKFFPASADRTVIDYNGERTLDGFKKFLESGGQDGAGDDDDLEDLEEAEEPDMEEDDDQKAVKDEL

| Compound | IC50 [1] [µM] | IC50 (U-87 MG) [µM] |
| --- | --- | --- |
| Oc1ccc2nccnc2c1C(c1ccc(F)cc1)N1CCCCC1 (stereo unspecified) | > 100 | – |
| Cc1ccnc(NC(c2cc(C)ccc2C)c2ccc3cccnc3c2O)c1 (stereo unspecified) | > 40 | > 10 |
| COc1ccc(C(c2cc3c(cc2O)OCO3)N2CCCCC2)cc1 (stereo unspecified) | 0.88 | 28.3 |
| CNC(=O)NC(c1ccc2c(c1)OCO2)c1cc2c(cc1O)OCO2 (stereo unspecified) | > 40 | > 10 |
| Oc1cc2c(cc1C(Nc1ncccn1)c1ccc3c(c1)OCO3)OCO2 (stereo unspecified) | 1.18 | > 10 |
| Oc1cc2c(cc1C(c1ccc(F)cc1)N1CCCCC1)NCC2 (stereo unspecified) | 7.01 | – |
| Cc1ccnc(NC(c2ccccc2C)c2ccc3cccnc3c2O)c1 (stereo unspecified) | > 40 | > 10 |
| COc1ccc(C(Nc2ncccn2)c2cc3c(cc2O)OCO3)cc1 (stereo unspecified) | 1.3 | > 10 |
| Oc1cc2c(cc1C(c1ccc3c(c1)OCO3)N1CCOCC1)OCO2 (stereo unspecified) | < 0.2 | > 30 |
| COc1cccc(C(c2cc3c(cc2O)OC(F)(F)O3)N2CCOCC2)c1OC (stereo unspecified) | 0.51 | – |
| Oc1c(C(c2ccc(C(F)(F)F)cc2)N2CCCCC2)ccc2ccoc12 (stereo unspecified) | 0.3 | – |
| COc1cccc(C(c2cc3c(cc2O)OCO3)N2CCCC2)c1O (stereo unspecified) | 1.65 | > 10 |
| Cc1ccnc(NC(c2ccc(F)cc2)c2ccc3cccnc3c2O)c1 (stereo unspecified) | 0.14 | > 10 |
| Cc1ccnc(NC(c2ccc3cccnc3c2O)c2c(F)cccc2Cl)c1 (stereo unspecified) | > 40 | 20.6 |
| Oc1cc2c(cc1C(c1ccc(F)cc1)n1ccnc1)OCO2 (stereo unspecified) | 0.67 | > 10 |
| Oc1cc(F)ccc1C(c1ccc2ccoc2c1O)N1CCCCC1 (stereo unspecified) | 1.07 | – |
| Oc1ccc2ncccc2c1C(c1ccc(F)cc1)N1CCCCC1 (stereo unspecified) | > 30 | – |
| Oc1c(C(c2ccc(F)cc2)N2CCCCC2)ccc2ccoc12 (stereo unspecified) | 0.56 | – |
| O=C(O)c1ccccc1NC(c1ccccc1)c1ccc2cccnc2c1O (stereo unspecified) | 1.48 | > 10 |
| Oc1cc2c(cc1C(Nc1ncccn1)c1ccc(F)cc1)OCO2 (stereo unspecified) | 12.7 | > 10 |
| CCc1ccc(C(Nc2cc(C)ccn2)c2ccc3cccnc3c2O)cc1 (stereo unspecified) | 5.39 | 8.9 |
| Oc1c(C(c2ccc(F)cc2)N2CCCCC2)ccc2scnc12 (stereo unspecified) | 0.57 | – |
| O=C(O)c1ccc(NC(c2ccccc2)c2ccc3cccnc3c2O)cc1 (stereo unspecified) | 0.3 | > 10 |
| Cc1ccc(C)c(C(Nc2ccccn2)c2ccc3cccnc3c2O)c1 (stereo unspecified) | 0.73 | 13.8 |

| Compound | IC50 [1] [µM] | IC50 (U-87 MG) [µM] |
| --- | --- | --- |
| COc1cc(C(Nc2ccccn2)c2cc3c(cc2O)OCO3)cc(OC)c1O (stereo unspecified) | 0.17 | > 10 |
| COc1cc(OC)c(C(c2cc3c(cc2O)OCO3)N2CCOCC2)c(OC)c1 (stereo unspecified) | 0.98 | 13.6 |
| Oc1cc2c(cc1C(c1ccc(F)cc1)N1CCCCC1)OCO2 (stereo unspecified) | 0.27 | > 30 |
| Oc1c(C(Nc2ccccn2)c2ccccc2Cl)ccc2cccnc12 (stereo unspecified) | 0.5 | 9.4 |
| COc1ccc(C(Nc2cc(C)ccn2)c2ccc3cccnc3c2O)cc1O (stereo unspecified) | 0.15 | > 10 |
| CC(=O)c1cc2ccc(C(c3ccc(F)cc3)N3CCCCC3)c(O)c2o1 (stereo unspecified) | 1.23 | – |
| Oc1c(C(c2ccc3c(c2)CCC3)N2CCCCC2)ccc2ccoc12 (stereo unspecified) | 0.41 | – |
| Oc1ccc2[nH]ncc2c1C(c1ccc(-n2cccc2)cc1)N1CCCCC1 (stereo unspecified) | 0.29 | – |
| COc1cc(C(Nc2ncccn2)c2cc3c(cc2O)OCO3)cc(OC)c1O (stereo unspecified) | 2.2 | > 10 |
| Cc1ccnc(NC(c2ccc([N+](=O)[O-])cc2)c2ccc3cccnc3c2O)c1 (stereo unspecified) | 0.53 | 3.4 |
| COc1cc(C(c2cc3c(cc2O)OCO3)N2CCCC2)cc(OC)c1OC (stereo unspecified) | 0.18 | 24.2 |
| Oc1cc2c(cc1C(c1ccc3c(c1)OCO3)N1CCCC1)OCO2 (stereo unspecified) | 0.023 | > 30 |
| Oc1c(C(c2ccc(F)cc2)N2CCCCC2)ccc2c1OCCO2 (stereo unspecified) | 0.29 | – |
| Oc1c(C(c2ccc(F)cc2)N2CCCCC2)ccc2cncnc12 (stereo unspecified) | 4.86 | – |
| Oc1cccc(C(Nc2ccccn2)c2ccc3cccnc3c2O)c1Cl (stereo unspecified) | 0.37 | > 10 |
| Cc1ccnc(NC(c2ccc(C(F)(F)F)cc2)c2ccc3cccnc3c2O)c1 (stereo unspecified) | 26.5 | 2.1 |
| COc1ccc(C(c2cc3c(cc2O)OCO3)N2CCCCC2)c(OC)c1 (stereo unspecified) | 2.59 | > 30 |
| Cc1cc(C)c(C(Nc2ccccn2)c2ccc3cccnc3c2O)c(C)c1 (stereo unspecified) | 0.19 | 10 |
| Oc1ccc2ccncc2c1C(c1ccc(F)cc1)N1CCCCC1 (stereo unspecified) | 10.2 | – |
| COc1ccccc1C(c1cc2c(cc1O)OCO2)N1CCOCC1 (stereo unspecified) | 0.33 | 27.7 |
| Oc1cc2c(cc1C(c1ccc(F)cc1)N1CCCC1)OCO2 (stereo unspecified) | < 0.2 | > 30 |
| Cc1ccnc(NC(c2ccccc2)c2ccc3cccnc3c2O)c1 (stereo unspecified) | < 0.2 | > 10 |
| NC(=O)NC(c1ccc(O)cc1)c1cc2c(cc1O)OCO2 (stereo unspecified) | > 40 | > 10 |
| Oc1c(C(c2ccc(F)cc2)N2CCCCC2)ccc2cnccc12 (stereo unspecified) | 0.61 | – |
